GRK2 inh: inhibitors of human GRK2 displacing RNA aptamer; inhibition of aptamer binding, % at 10 µM; hit rate 0.59% among 330,000; P25098; bead flow cytometry, FAM-aptamer displacement from GRK2;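 active = inhibition of aptamer binding above 40%, roughly 3 SD of noise, on plates passing a quality check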;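 also: median bead fluorescence of bound FAM aptamer so fluorescent compounds give negative values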
STEP block: inhibitors of human striatal-enriched phosphatase STEP | P54829 | recombinant STEP, OMFP fluorogenic substrate, fluorescence | inhibition, % at 20 µM | hit rate 0.25% among 360,000 | AID 588621;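 active = inhibition at 20 µM, scaled per plate between control wells, above about 37%, limit read from the data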
Target sequence (P54829 whole entry, looked up): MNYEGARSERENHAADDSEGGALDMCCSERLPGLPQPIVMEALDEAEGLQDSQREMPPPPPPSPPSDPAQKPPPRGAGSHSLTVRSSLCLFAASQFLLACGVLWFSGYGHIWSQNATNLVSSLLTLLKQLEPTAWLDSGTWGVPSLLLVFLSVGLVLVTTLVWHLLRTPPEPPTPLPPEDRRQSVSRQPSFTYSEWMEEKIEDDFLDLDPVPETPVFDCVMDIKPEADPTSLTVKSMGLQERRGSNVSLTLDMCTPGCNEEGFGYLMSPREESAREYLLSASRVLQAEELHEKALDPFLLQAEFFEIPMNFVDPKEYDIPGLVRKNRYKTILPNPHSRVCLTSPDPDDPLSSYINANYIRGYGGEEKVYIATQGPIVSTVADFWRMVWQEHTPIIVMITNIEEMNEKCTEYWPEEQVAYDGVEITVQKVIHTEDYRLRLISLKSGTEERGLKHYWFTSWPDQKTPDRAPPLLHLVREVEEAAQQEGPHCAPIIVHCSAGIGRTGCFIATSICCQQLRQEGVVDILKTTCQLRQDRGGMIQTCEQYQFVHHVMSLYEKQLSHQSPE
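Material: STEP (striatal-enriched tyrosine phosphatase) enzyme, cell-free | Medium: 50 mM Bis-Tris pH 6.0 with 2.5 mM DTT and 0.005% Tween 20 | Read-out: Percent inhibition scaled to no-enzyme and uninhibited-enzyme controls, plate-pattern corrected | Signal: Fluorescence read at 480 nm ex / 540 nm em | Times: 20 min reaction, room temperature, in the dark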
Scp1 inh: inhibitors of human Scp-1 phosphatase; inhibition, % at 20 µM; Recombinant Scp1, phosphopeptide, malachite green phosphate absorbance; hit rate 0.88% among 340,000;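 active = inhibition above about 50% at 20 µM, limit read from the data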
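Test system – truncated SCP-1 phosphatase (76-261aa) · Reagent – Phosphorylated 17-residue peptide substrate · Incubation – 45 min room-temperature reaction, 5 min colour, 30 min stabiliser · Detection – colorimetric phosphate reagent with accelerator and stabiliser, absorbance at 630 nm · Measure – % inhibition at 20 µM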
DNMT1 block: inhibitors of human DNMT1; AID 588458; inhibition (reported as % activation of signal), % at 10 µM; P26358; DNMT1 molecular beacon, Hinp1I cleavage, fluorescence; hit rate 0.83% among 360,000; in the data active = inhibition above about 50%
SUMO1 PPI mod: SUMO1-SIM interaction modulation; hit rate 0.33% among 360,000; AID 602429; SUMO1 binding to a labelled peptide, TR-FRET, 1 h; inhibition, % at 20 µM; P63165; in the data active = inhibition above about 37%
LMPTP block: blocks human LMPTP phosphatase; P24666; recombinant LMPTP-A, OMFP fluorogenic substrate, fluorescence intensity; inhibition, % at 20 µM; hit rate 0.22% among 360,000; AID 651560;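 active = compounds that cut the enzyme signal by at least half of the control window in the single-dose screen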
Target sequence (P24666 whole entry, looked up): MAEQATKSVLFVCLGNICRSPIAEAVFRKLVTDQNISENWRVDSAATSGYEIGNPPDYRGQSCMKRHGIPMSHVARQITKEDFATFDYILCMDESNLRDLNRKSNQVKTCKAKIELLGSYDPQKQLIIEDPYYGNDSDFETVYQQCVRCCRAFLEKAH
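Test system: LMPTP-A phosphatase enzyme. Amount: LMPTP-A at 0.625 nM final in the reaction. Reagent: OMFP substrate, 400 µM final. Times: 50 min at room temperature. Signal: endpoint fluorescence intensity from OMFP dephosphorylation. Read-out basis: % inhibition. Benchmarks: no-enzyme and uninhibited controls.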
Scp1 confirm: Scp-1 (human) inhibition, single-dose confirmed. shares compounds with Scp1 inh. recombinant SCP-1 catalytic domain, phosphate release, malachite green absorbance. inhibition, % at 20 µM. hit rate 61% among 2,500. AID 540281
MG interference: colorimetric interference in Scp-1 counter-screen; shares compounds with Scp1 inh; Colorimetric interference counterscreen, malachite green absorbance 630 nm; apparent inhibition (interference), % at 20 µM; 2,500 tested, under 10 active;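 also: compounds added after enzyme reaction finished so only phosphate colour detection is probed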
Scp-1 Tm shift: binds human Scp-1, shifting its melting temperature; Recombinant SCP1, Sypro Orange thermal shift Tm; AID 540329; hit rate 25% among 1,500; shares compounds with Scp1 inh; thermal shift relative to vanadate control, % at 40 µM;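 active = substances whose mean melting-temperature shift, as a percentage of the reference inhibitor's shift, reaches about 5.3%, limit read from the data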
Hits are given with their value; . = inactive; / = not tested or not shown. The list is not random: actives were taken first. Their share in the collection is about 2.2%.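 The calls were made as follows, unless noted: active = inhibition of at least 30% at 20 µM; inactive = the rest.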

SMILES	GRK2 inh	STEP block	Scp1 inh	DNMT1 block	SUMO1 PPI mod	LMPTP block	Scp1 confirm	MG interference	others
C1=CC2=NC34CCCCC3CC3=C(CCCC3)N4C2=CC1=NC1CCCCC1 (stereo not drawn)	.	.	68.0	.	.	.	.	.
Cc1c(C)c2ccc(OCC(=O)Nc3nccs3)cc2oc1=O	.	.	.	.	.	.	/	/
CCc1ccccc1NC(=O)CNC(=O)CCc1nc2sc3c(c2c(=O)[nH]1)CCCC3	.	.	70	.	.	.	66	.	Scp-1 Tm shift=.
O=C(CCN1C(=O)/C(=C/c2ccc3c(c2)OCO3)SC1=S)Nc1cccc(C(=O)O)c1	.	.	69	.	.	.	78	.	Scp-1 Tm shift=11
COc1ccc(C)cc1NC(=O)c1ccc2c(=O)n3c(nc2c1)CCCCC3	.	.	56	.	.	.	.	.
COCCN(C(=O)COC(=O)/C=C/c1ccc(C(F)(F)F)cc1)c1c(N)n(Cc2ccccc2)c(=O)[nH]c1=O	.	.	58	.	.	.	.	.
COC(=O)C(Sc1ccc(Cl)cc1)C1SC(=S)N(Cc2ccccc2)C1=O (stereo not drawn)	/	.	/	.	.	.	/	/
O=C(O)Cc1sc(N/N=C\c2ccccc2)nc1-c1ccccc1	.	.	54	90	.	.	75	.	Scp-1 Tm shift=18
CSc1cccc(N2CC(C(=O)Nc3cccc(S(=O)(=O)N4CCCC4)c3)CC2=O)c1 (stereo not drawn)	.	.	74	.	.	.	76	.	Scp-1 Tm shift=.
Cc1ccc([C@H]2C[C@H](O)[C@@H](n3cc(C4CC4)nn3)CN2C(=O)c2cccs2)cc1	/	.	/	.	.	.	/	/
O=c1c2c(nc3cc(-c4ccc(Cl)cc4)[nH]n13)CCS2	.	.	84	.	.	61	31	.	Scp-1 Tm shift=.
Cn1c(=O)cc(OCC(=O)NCCC2=CCCCC2)c2ccccc21	.	.	.	.	.	.	.	.
CC(=O)c1ccc(NC(=O)CSc2nnc(-c3ccco3)c(-c3ccco3)n2)cc1	.	.	83	.	43	54	58	.	Scp-1 Tm shift=9.4
Clc1ccccc1OCCNc1nc(NCC2CC2)nc2ccsc12	/	.	/	.	.	.	/	/
COc1ccc(/C=N/NC(=O)c2cc3c(ccc4ccccc43)o2)cc1OC	.	.	.	.	.	.	/	/
Cc1c(C(=O)O)sc2nc(CSc3ncc(C(F)(F)F)cc3Cl)[nH]c(=O)c12	.	.	96.7	.	.	.	48.8	.	Scp-1 Tm shift=.
O=C(Nc1cccc2nsnc12)c1ccc2c(c1)OCCO2	.	.	70	.	.	.	.	.
N/C(=N\OC(=O)c1ccc2ccccc2c1)c1ccccc1Cl	.	.	.	.	.	.	/	/
CCN(CC)S(=O)(=O)c1ccc(C(=O)OCC(=O)NCc2ccco2)cc1	.	.	55.4	.	.	.	46.6	.	Scp-1 Tm shift=.
CCOC(=O)C1CC2=C(CC(C)(C)CC2=O)N(CCOC)C1=O (stereo not drawn)	/	.	.	.	.	.	/	/
Cc1c(NS(=O)(=O)c2cc(C(=O)NCCN(C)C)ccc2Cl)c(=O)n(-c2ccccc2)n1C	.	.	73	.	.	.	37	.	Scp-1 Tm shift=.
CC(=O)N/C(=C/c1ccc2c(c1)OCO2)C(=O)NCC(=O)O	.	.	.	.	.	.	/	/
O=C(COc1ccc2oc(-c3ccco3)cc(=O)c2c1)N1CCCCC1	.	.	59.5	.	.	.	44.1	.	Scp-1 Tm shift=.
O=C(CNC(=O)c1ccc(Br)cc1)N=Nc1c(O)[nH]c2ccc([N+](=O)[O-])cc12	.	.	.	.	.	.	/	/
O=C(Cc1ccccc1F)Nc1cc(S(=O)(=O)N2CCCC2)ccc1Cl	.	.	.	.	.	.	/	/
SMILES	GRK2 inh	STEP block	Scp1 inh	DNMT1 block	SUMO1 PPI mod	LMPTP block	Scp1 confirm	MG interference	others
CCOC(=O)[C@]12CCC=C1N(Cc1ccc3c(c1)OCO3)C(=O)[C@H](CC(=O)N1CCN(C(=O)c3ccco3)CC1)C2	/	/	/	/	.	.	/	/
CCc1nc2c(OCc3ccccc3)cccn2c1N(C)C(=O)c1ccc2c(c1)OCO2	/	.	/	.	.	.	/	/
Cc1ccccc1OCCC(=O)Nc1ccc(S(=O)(=O)N2CCCC2)cc1	/	.	/	.	.	.	/	/
O=C(NC(=O)c1ccccc1O)c1ccc(C(F)(F)F)cc1	.	.	83	.	.	.	68	.	Scp-1 Tm shift=.
CCn1c(SCC(=O)N/N=C/C(C)=C/c2ccco2)nnc1-c1ccccc1	.	.	88	.	.	.	50	.	Scp-1 Tm shift=.
Nn1c(SCC(=O)NC(=O)NCc2ccco2)nnc1-c1ccc(OC(F)F)cc1	.	.	62.7	.	.	.	54.1	.	Scp-1 Tm shift=.
CCNC(=O)C1(c2ccccc2)CCCC1	.	.	.	.	.	.	/	/
COc1ccc2nc(C)cc(N/N=C/c3cccc(OC)c3O)c2c1	.	.	.	.	.	.	/	/
O=C1NC(=Nc2ccccc2)S/C1=C/c1cccs1	.	.	75.6	.	.	.	59.3	.	Scp-1 Tm shift=.
CCN(CC)S(=O)(=O)c1ccc(C(=O)NN(C)C2=NS(=O)(=O)c3ccccc32)cc1	/	.	.	.	.	.	/	/
CCC1(c2ccccc2)NC(=O)N(CC(=O)NCc2ccncc2)C1=O (stereo not drawn)	.	.	.	.	.	.	/	/
CCCCCNC(=O)C(c1ccnc2ccccc12)n1c(=O)c(-c2ccccc2)nc2ccccc21 (stereo not drawn)	/	/	/	/	.	.	/	/
O=C(NCc1ccc2c(c1)OCO2)c1cc(-n2cnnc2)ccc1Cl	.	.	84.8	.	.	.	.	.
COc1ccc(CCN2CC(C(=O)OC(C)C(=O)Nc3cccc(Cl)c3)CC2=O)cc1OC (stereo not drawn)	.	.	.	.	.	.	.	.
O=C(O)CSc1nc(SCc2ccccc2Cl)nc2c1CCCC2	.	.	.	.	.	.	/	/
CC(C)CN1C(=O)C(=O)N(CC(=O)NCCCc2ccccc2)C1=O	/	.	/	.	.	.	/	/
Cc1cc(=O)[nH]c(SCC(=O)Nc2ccc(S(N)(=O)=O)cc2)n1	.	.	51	.	.	.	48	.	Scp-1 Tm shift=.
CCC1(CC)NC(=O)N(CC(=O)OCC(=O)Nc2ccccc2OC(F)F)C1=O	.	.	.	.	.	.	.	.
Cc1noc(C)c1-c1ccc(C(=O)Nc2cccc(C(F)(F)F)c2)c2occc12	/	.	/	.	.	.	/	/

Screens: PubChem BioAssay, several laboratories
